Laboratory results reported in PubChem BioAssay.
Values without a mark were called inactive. Results filed as inconclusive are left out. Active and inactive are the calls of the source.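 Rule for the calls, unless noted: active = cell viability at or below a set limit in both duplicate runs, the limit being the all-compound median minus 4 SD (cut at about 23% in these data, passing the limit was not always enough); inconclusive = no clear call, values can overlap the other calls; inactive = the rest.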

Assays:
[1] = S. cerevisiae growth inhibition in permissive medium (OD615), pilot counter-assay for S. cerevisiae lifespan shortening project, permissive growth control (AID 705;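 active = growth inhibition above 25% in both replicates, a cutoff set 3 SD above the mean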); settings: OD615, 24 h, at 10 µM, active compounds read high
How it was run: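 System: Engineered DeaD yeast | Buffer or medium: SC raffinose/galactose permissive medium | Incubation: Cells pre-grown 4 h, then 24 h compound exposure, 30 °C humidified | Measured by: Absorbance (optical density) at 615 nm | Read-out: Reduction in yeast growth (OD615)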

[2] = S. cerevisiae growth inhibition in restrictive medium, OD615, pilot screen, restrictive growth control, yeast lifespan reduction project (AID 706;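 active = growth inhibition above a set limit, 3 SD over mean compound inhibition, in both replicates, cut at about 43% in these data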;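 note: modified DeaD lifespan yeast strain shifted to restrictive glucose medium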); settings: OD615, 48 h, at 10 µM, active compounds read high
How it was run: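 Material: modified S. cerevisiae; Medium: glucose-based CSMM-D restrictive medium; Compound dosing: one concentration, 10 µM final, 0.25% DMSO; Incubation: 48 h compound exposure at 30 °C; Measured by: OD615.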

[3] = doxorubicin toxicity protection in MRP-1 cells – H69AR cells, CellTiter-Glo, duplicate, MRP-1 activator project, pilot screen (AID 807;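 active = viability increase at or above a cutoff of the median across tested compounds plus 3 SD, cut at about 8.5% in these data, passing the limit was not always enough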;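 note: compound pretreatment 18-22 h then 72 h combined with doxorubicin; 0% = doxorubicin alone and 100% = vehicle without doxorubicin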); settings: H69AR viability with doxorubicin, CellTiter-Glo luminescence; at 10 µM; active compounds read high
[4] = viability of HCT116 without oncogenic beta-catenin – human colon tumor cells, pilot screen (AID 823); settings: HCT116 beta-catenin knockout viability, CellTiter-Glo, 60 h; at 10 µM; active compounds read low;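 note: 0% = wells killed by 20 µM Hyamine and 100% = untreated DMSO cell wells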
[5] = RAM pathway blockade in budding yeast – dse1pr::URA3 reporter, 5-FOA selection, pilot screen (AID 869;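 active = inhibition over a set limit, the all-compound mean plus 3 SD, in both replicate runs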;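 note: 0% = DMSO wells with no growth and 100% = 10 µM 1-NA-PP1 with full growth; RAM network block rescues cells from 5-FOA so hits raise OD615 growth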); settings: S. cerevisiae dse1pr::URA3 5-FOA growth, OD615, 2 d; at 10 µM; active compounds read high; strain carries analog-sensitive mutant Cbk1 kinase
[6] = RAM signaling pathway blockade in yeast – S. cerevisiae, Pdr1DBD-CYC8 efflux-inhibited sensitized strain, primary screen (AID 1298;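 active = RAM network inhibition above 8.4% in each of two replicates, 3 SD over the compound average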;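 note: 0% = DMSO untreated cells without growth and 100% = 10 µM 1-NA-PP1 full growth; higher means more yeast growth rescued from 5-FOA killing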); settings: S. cerevisiae cbk1-as DSE1-URA3 strain, 5-FOA growth OD615, 2 d; at 50 µM; active compounds read high

O=c1[nH]n(-c2ncnc3c2cnn3-c2ccccc2)c(=O)c2ccccc12
growth inhibition [1]: -3.32% | growth inhibition [2]: 13.1% | viability increase [3]: -2.9% | viability [4]: 101% | inhibition [5]: 1.52% | RAM network inhibition [6]: 2.07%

CCN(CC)C(=O)c1cn(CC)c(=O)c2cc(OC)c(OC)cc12
growth inhibition [1]: -18.9% | growth inhibition [2]: 2.04% | viability increase [3]: -3.37% | viability [4]: 103% | inhibition [5]: 0.93% | RAM network inhibition [6]: 2.76%

CCOc1cc(OCC)cc(C(=O)Nc2cccnc2)c1
growth inhibition [1]: -12.6% | growth inhibition [2]: -12.7% | viability increase [3]: -1.99% | viability [4]: 100% | inhibition [5]: 1.77% | RAM network inhibition [6]: 4.32%

OC(COCc1cccs1)CN1CCN(c2ccccn2)CC1 (stereo not drawn)
growth inhibition [1]: -19.5% | growth inhibition [2]: -7.78% | viability increase [3]: -1.3% | viability [4]: 101% | inhibition [5]: 2.32% | RAM network inhibition [6]: 4.89%

CCCCCn1c(=O)[nH]c2cc(C(=O)NCc3ccc4c(c3)OCO4)ccc2c1=O
growth inhibition [1]: -12.1% | growth inhibition [2]: -10.7% | viability increase [3]: -6.7% | viability [4]: 71.2% | inhibition [5]: 3.82% | RAM network inhibition [6]: 5.87%

O=C(CN1CCN(c2ccccn2)CC1)Nc1cccc(C(F)(F)F)c1
growth inhibition [1]: -3.17% | growth inhibition [2]: 5.07% | viability increase [3]: -1.96% | viability [4]: 97.9% | inhibition [5]: 2.27% | RAM network inhibition [6]: 2.45%

CCOc1ccc(-n2c(SCC(=O)Nc3ccc4c(c3)OCCO4)nc3c(c2=O)SCC3)cc1
growth inhibition [1]: -12.9% | growth inhibition [2]: -5.05% | viability increase [3]: -2.09% | viability [4]: 84.1% | inhibition [5]: 3.17% | RAM network inhibition [6]: 9.35%

O=C(NCc1nc2ccccc2[nH]1)c1ccc(S(=O)(=O)N2CCOCC2)cc1
growth inhibition [1]: -9.52% | growth inhibition [2]: -0.75% | viability increase [3]: -2.83% | viability [4]: 85.8% | inhibition [5]: 1.77% | RAM network inhibition [6]: 3.06%

Cc1ccc(S(=O)(=O)c2nc(-c3cccs3)oc2SCC(N)=O)cc1
growth inhibition [1]: -8.57% | growth inhibition [2]: 10.4% | viability increase [3]: -2.87% | viability [4]: 106% | inhibition [5]: -0.475% | RAM network inhibition [6]: 3.22%

CC(=O)Nc1cc(OC(=O)c2ccco2)cc(OC(=O)c2ccco2)c1
growth inhibition [1]: -22.3% | growth inhibition [2]: 3.33% | viability increase [3]: -2.27% | viability [4]: 103% | inhibition [5]: 1.36% | RAM network inhibition [6]: 5.4%

COc1cccc(-c2nnc(NC(=O)c3cccc(F)c3)o2)c1
growth inhibition [1]: -12.9% | growth inhibition [2]: 10.2% | viability increase [3]: 0.12% | viability [4]: 15.9% (active) | inhibition [5]: 1.04% | RAM network inhibition [6]: 0.35%

CC(=O)NCC(=O)N(c1c(C)n(C)n(-c2ccccc2)c1=O)C1(C(=O)NC2CCCC2)CCCCC1
growth inhibition [1]: 10% | growth inhibition [2]: -0.075% | viability increase [3]: -0.84% | viability [4]: 97.2% | inhibition [5]: 1.13% | RAM network inhibition [6]: -0.72%

COc1cc2c(cc1OC)C(C(=O)Nc1cccc(C)n1)C(c1cccnc1)N(C)C2=O (stereo not drawn)
growth inhibition [1]: 8.34% | growth inhibition [2]: -5.33% | viability increase [3]: -3.94% | viability [4]: 91.7% | inhibition [5]: 0.58% | RAM network inhibition [6]: 6.27%

C[C@@H](NC(=O)c1coc(=O)c(Br)c1)c1ccccc1
growth inhibition [1]: -24.5% | growth inhibition [2]: 3.37% | viability increase [3]: -8.28% | viability [4]: 63.7% | inhibition [5]: 3.79% | RAM network inhibition [6]: 7.48%

COC(=O)c1cn(NC(=O)c2cnccn2)c(=O)c2ccccc12
growth inhibition [1]: -5.4% | growth inhibition [2]: 16.9% | viability increase [3]: 2.86% | viability [4]: 27.8% | inhibition [5]: 1.15% | RAM network inhibition [6]: -0.31%

Cn1c(Cn2c(=O)sc3ccccc32)nnc1SCc1ccc(F)cc1
growth inhibition [1]: -7.12% | growth inhibition [2]: -5.41% | viability increase [3]: -4.85% | viability [4]: 23.7% (active) | inhibition [5]: 2.8% | RAM network inhibition [6]: 16.2% (active)

Cc1cccc(C)c1NC(=O)CSc1nnc([C@@H]2CCCN2C(=O)OC(C)(C)C)o1
growth inhibition [1]: -11.8% | growth inhibition [2]: -6.59% | viability increase [3]: -1.42% | viability [4]: 96.3% | inhibition [5]: 2.23% | RAM network inhibition [6]: 8.94%

CCn1cc(C(=O)NC2CCCCCC2)c2cc(OC)c(OC)cc2c1=O
growth inhibition [1]: -29.2% | growth inhibition [2]: 1.87% | viability increase [3]: -3.91% | viability [4]: 76.3% | inhibition [5]: 2.02% | RAM network inhibition [6]: 4.11%
